Test results from ChEMBL document CHEMBL1764975, “A new DNA gyrase inhibitor subclass of the cyclothialidine family based on a bicyclic dilactam-lactone scaffold. Synthesis and antibacterial properties” (J Med Chem, 2011).
In brackets after ≈: the same amount, converted by molar mass.

What was measured:
[1] = test system: Staphylococcus epidermidis; experiment: Antimicrobial activity against Staphylococcus epidermidis 16/2 after 18 hrs by agar dilution method; type: functional; conditions: 16/2, 18 h
Outline: (§1)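 Agar dilution on Mueller-Hinton medium, inoculum 10⁴ CFU/spot; MIC is the minimum inhibitory concentration against the named strain.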

[2] = test system: Stenotrophomonas maltophilia; experiment: Antimicrobial activity against Xanthomonas maltophilia IAC 739 after 18 hrs by agar dilution method; type: functional; conditions: IAC 739, 18 h; outline: as §1
[3] = test system: Streptococcus pyogenes; experiment: Antimicrobial activity against Streptococcus pyogenes b15 after 18 hrs by agar dilution method; type: functional; conditions: b15, 18 h; outline: as §1
[4] = test system: Staphylococcus aureus; experiment: Antimicrobial activity against Staphylococcus aureus ATCC 25923 after 18 hrs by agar dilution method; type: functional; conditions: ATCC 25923, 18 h; outline: as §1
[5] = Octanol-water partition coefficient, log D of the compound at pH 7.4 by shake-flask method; type: physicochemical
Outline: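 Octanol/water partition measured by shake-flask at pH 7.4.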

[6] = test system: Escherichia coli; experiment: Antimicrobial activity against Escherichia coli 25922 after 18 hrs by agar dilution method; type: functional; conditions: Escherichia coli, 25922, 18 h; outline: as §1
[7] = test system: Escherichia coli; experiment: Inhibition of Escherichia coli DNA gyrase A2B2 complex after 30 mins by supercoiling assay
[8] = test system: Enterococcus faecalis; experiment: Antimicrobial activity against Enterococcus faecalis 6 after 18 hrs by agar dilution method; conditions: Enterococcus faecalis, 6, 18 h
[9] = test system: Staphylococcus aureus; experiment: Plasma shift, ratio of MIC for Staphylococcus aureus Smith in presence of mouse plasma to MIC for Staphylococcus aureus Smith in absence of mouse plasma; type: functional
Outline: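 Agar dilution MICs against S. aureus Smith were run on BHI agar mixed 1:1 with mouse plasma and on plain BHI agar. The plasma shift is the MIC with plasma divided by the MIC on BHI agar alone.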

[10] = test system: Staphylococcus aureus; experiment: (§2) Antimicrobial activity against Staphylococcus aureus Smith after 18 hrs by agar dilution method; type: functional; outline: as §1
[11] = test system: Staphylococcus aureus; experiment: Antimicrobial activity against Staphylococcus aureus Smith infected in iv dosed septicaemia Swiss albino mouse model after 4 days; type: functional; conditions: 96 h
Outline: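 Septicaemia model in mice infected with S. aureus Smith, compound given iv. In experiments with 0-1 survivors among 5-10 control mice, ED₅₀ (mg/kg) taken as lowest dose giving 3-5 survivors out of 5 infected mice.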

[12] = test system: Staphylococcus aureus; experiment: as §2; type: functional; outline: as §1; remark: listed apart in the source
[13] = test system: Haemophilus influenzae; experiment: Antimicrobial activity against multidrug-resistant Haemophilus influenzae after 18 hrs by agar dilution method; type: functional
Outline: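 Agar dilution on Haemophilus test medium, inoculum 10⁵ CFU/spot, against 21 multiresistant H. influenzae strains. MIC_50/90 in μg/mL taken as the minimum concentration inhibiting at least 50% or 90% of the strains.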

[14] = test system: Staphylococcus aureus; experiment: Antimicrobial activity against multidrug-resistant Staphylococcus aureus after 18 hrs by agar dilution method; type: functional
Outline: (§3)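 Agar dilution on Mueller-Hinton agar, inoculum 10⁴ CFU/spot, against panels of multiresistant clinical strains (S. aureus 11, E. faecalis 16, E. faecium 23). MIC_50/90 in μg/mL taken as the minimum concentration inhibiting at least 50% or 90% of the strains tested.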

[15] = test system: Enterococcus faecalis; experiment: Antimicrobial activity against multidrug-resistant Enterococcus faecalis after 18 hrs by agar dilution method; type: functional; outline: as §3
[16] = test system: Moraxella catarrhalis; experiment: Antimicrobial activity against multidrug-resistant Moraxella catarrhalis after 18 hrs by agar dilution method; type: functional
Outline: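 Agar dilution on Mueller-Hinton agar supplemented with sheep blood (5% v/v), inoculum 10⁵ CFU/spot, against 20 multiresistant M. catarrhalis strains. MIC_50/90 in μg/mL taken as the minimum concentration inhibiting at least 50% or 90% of the strains.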

[17] = test system: Enterococcus faecium; experiment: Antimicrobial activity against multidrug-resistant Enterococcus faecium after 18 hrs by agar dilution method; type: functional; outline: as §3
[18] = test system: Streptococcus pneumoniae; experiment: Antimicrobial activity against multidrug-resistant Streptococcus pneumoniae after 18 hrs by agar dilution method; type: functional
Outline: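 Agar dilution on IsoSensitest agar supplemented with sheep blood (5% v/v), inoculum 10⁴ CFU/spot, against 21 multiresistant S. pneumoniae strains. MIC_50/90 in μg/mL taken as the minimum concentration inhibiting at least 50% or 90% of the strains.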

Structure (SMILES)	MIC [1]	MIC [2]	MIC [3]	MIC [4]	logD [5]	MIC [6]	MNEC [7]	MIC [8]	Ratio [9]	MIC [10]	ED50 [11]	MIC [12]	MIC50 [13]	MIC90 [13]	MIC50 [14]	MIC90 [14]	MIC50 [16]	MIC90 [16]	MIC50 [18]	MIC90 [18]	other results
COc1cc(O)c2c(c1Br)C(=O)OCCCCC(=S)N[C@H](c1nc(C)no1)CSC2	< 0.12 µg/mL	1 µg/mL (≈ 1.94 µM)	0.12 µg/mL (≈ 0.232 µM)	< 0.12 µg/mL	3.23	> 64 µg/mL	0.005 µg/mL	0.12 µg/mL (≈ 0.232 µM)	8	< 0.12 µg/mL	> 25 mg/kg	0.12 µg/mL (≈ 0.232 µM)									
COc1cc(O)c2c(c1C)C(=O)O[C@H](CO)CCC/C(S)=N/[C@H](c1nc(C)no1)CSC2							0.005 µg/mL				12.5 mg/kg	0.5 µg/mL (≈ 1.04 µM)	8 µg/mL (≈ 16.6 µM)	8 µg/mL (≈ 16.6 µM)	1 µg/mL (≈ 2.08 µM)	1 µg/mL (≈ 2.08 µM)	2 µg/mL (≈ 4.15 µM)	2 µg/mL (≈ 4.15 µM)	2 µg/mL (≈ 4.15 µM)	4 µg/mL (≈ 8.31 µM)	MIC50 [15]: 1 µg/mL (≈ 2.08 µM); MIC90 [15]: 1 µg/mL (≈ 2.08 µM); MIC50 [17]: 1 µg/mL (≈ 2.08 µM); MIC90 [17]: 2 µg/mL (≈ 4.15 µM)
CC(=O)NC[C@H]1CN(c2ccc(N3CCOCC3)c(F)c2)C(=O)O1 [LINEZOLID]													8 µg/mL (≈ 23.7 µM)	16 µg/mL (≈ 47.4 µM)	1 µg/mL (≈ 2.96 µM)	2 µg/mL (≈ 5.93 µM)	8 µg/mL (≈ 23.7 µM)	16 µg/mL (≈ 47.4 µM)	1 µg/mL (≈ 2.96 µM)	2 µg/mL (≈ 5.93 µM)	MIC50 [15]: 2 µg/mL (≈ 5.93 µM); MIC90 [15]: 2 µg/mL (≈ 5.93 µM); MIC50 [17]: 1 µg/mL (≈ 2.96 µM); MIC90 [17]: 2 µg/mL (≈ 5.93 µM)
COc1cc(O)c2c(c1C)C(=O)OCCCCC(=S)N[C@H](c1nc(C)no1)CSC2	0.01 µg/mL (≈ 0.0221 µM)	0.5 µg/mL (≈ 1.11 µM)	0.25 µg/mL (≈ 0.554 µM)	0.12 µg/mL (≈ 0.266 µM)	3.09	> 64 µg/mL	0.004 µg/mL	0.25 µg/mL (≈ 0.554 µM)	8	0.06 µg/mL (≈ 0.133 µM)	> 25 mg/kg	0.06 µg/mL (≈ 0.133 µM)	8 µg/mL (≈ 17.7 µM)	16 µg/mL (≈ 35.4 µM)	1 µg/mL (≈ 2.21 µM)	1 µg/mL (≈ 2.21 µM)	2 µg/mL (≈ 4.43 µM)	2 µg/mL (≈ 4.43 µM)	1 µg/mL (≈ 2.21 µM)	2 µg/mL (≈ 4.43 µM)	MIC50 [15]: 4 µg/mL (≈ 8.86 µM); MIC90 [15]: 4 µg/mL (≈ 8.86 µM); MIC50 [17]: 8 µg/mL (≈ 17.7 µM); MIC90 [17]: 8 µg/mL (≈ 17.7 µM)
CC1(C)S[C@@H]2[C@H](NC(=O)Cc3ccccc3)C(=O)N2[C@H]1C(=O)O [PENICILLIN G]													32 µg/mL (≈ 95.7 µM)	> 32 µg/mL			8 µg/mL (≈ 23.9 µM)	32 µg/mL (≈ 95.7 µM)	2 µg/mL (≈ 5.98 µM)	8 µg/mL (≈ 23.9 µM)	
COc1cc(O)c2c(c1C)C(=O)OCCCCC(=S)N[C@H](c1nc(CN)no1)CSC2.Cl	< 0.12 µg/mL	4 µg/mL	0.5 µg/mL	0.5 µg/mL	1.85	64 µg/mL	0.002 µg/mL	0.5 µg/mL	4	0.25 µg/mL	8.5 mg/kg	0.25 µg/mL									
COc1cc(O)c2c(c1Br)C(=O)OCCCCC(=O)N[C@H](c1nc(C)no1)CSC2	< 0.12 µg/mL	2 µg/mL (≈ 4 µM)	< 0.12 µg/mL	< 0.12 µg/mL	2.18	64 µg/mL (≈ 128 µM)	0.005 µg/mL	0.12 µg/mL (≈ 0.24 µM)	4	< 0.12 µg/mL	25 mg/kg	0.12 µg/mL (≈ 0.24 µM)									
COc1cc(O)c2c(c1C)C(=O)OCCCCC(=O)N[C@H](c1nc(C)no1)CSC2	0.12 µg/mL (≈ 0.276 µM)	4 µg/mL (≈ 9.18 µM)	1 µg/mL (≈ 2.3 µM)	0.5 µg/mL (≈ 1.15 µM)	1.99	> 64 µg/mL	0.01 µg/mL	0.5 µg/mL (≈ 1.15 µM)	2	0.25 µg/mL (≈ 0.574 µM)	> 25 mg/kg	0.25 µg/mL (≈ 0.574 µM)									
COc1cc(O)c2c(c1Br)C(=O)OCC(=O)NCC(=O)N[C@H](c1nc(C)no1)CSC2	< 0.12 µg/mL	> 64 µg/mL	< 0.12 µg/mL	4 µg/mL (≈ 7.76 µM)	1.4	> 64 µg/mL	0.02 µg/mL	0.5 µg/mL (≈ 0.97 µM)	2	1 µg/mL (≈ 1.94 µM)	3 mg/kg	1 µg/mL (≈ 1.94 µM)	1 µg/mL (≈ 1.94 µM)	4 µg/mL (≈ 7.76 µM)	4 µg/mL (≈ 7.76 µM)	4 µg/mL (≈ 7.76 µM)	1 µg/mL (≈ 1.94 µM)	2 µg/mL (≈ 3.88 µM)	0.5 µg/mL (≈ 0.97 µM)	2 µg/mL (≈ 3.88 µM)	MIC50 [15]: 0.25 µg/mL (≈ 0.485 µM); MIC90 [15]: 0.5 µg/mL (≈ 0.97 µM); MIC50 [17]: 0.5 µg/mL (≈ 0.97 µM); MIC90 [17]: 0.5 µg/mL (≈ 0.97 µM)
